# Results reported in the RNAGym collection of RNA variant scans (doi:10.1126/science.aae0568).
# Variants at the floor of the assay were thinned out.
# B1: tRNA (parent)
# chain: GUUCCGUUGGCGUAAUGGUAACGCGUCUCCCUCCUAAGGAGAAGACUGCGGGUUCGAGUCCCGUACGGAACG
# Variants of: B1
# Experiment: yeast fitness relative to wild type (ratio to wild type); higher = fitter; tRNA-Arg(CCU), competitive growth, 37 C, YPD
# In short: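 The tRNA-Arg(CCU) gene variants were made by chemical synthesis with a 3% per-site mutation rate at 69 sites and inserted at the native genomic locus of Saccharomyces cerevisiae. After pooling, the strains were competed in YPD at 37°C for 24 hours in six parallel replicates. Gene amplicons from the start population and each end population were read by 100-nucleotide paired-end sequencing, and Darwinian fitness relative to wild type was taken from genotype frequency changes. Genotypes needed ≥ 100 starting reads, and estimates < 0.5 were set to 0.5.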
row,Variant,yeast fitness
1,GUUCCGUUGGCGUAAAGGUAACGCGUCUCCCUCCUAAGGAGAAGACUGCGGAUUCGCGUCCCGUACGGAACG [U16A G52A A57C],0.571
2,GUUCCGUUGGCGUAAAGAUAACGCGUCUCCUUCCUAAGGAGAAGACUGCGGGUUCGAGUCCCGUACGGAACG [U16A G18A C31U],≤ 0.5
3,GUUCCGUUGGCGUAAAGGUAACGCGUCUCCCGCCUAAGGAGAAGACUGCGGGUUGGAGUCCCGUACGGAACG [U16A U32G C55G],≤ 0.5
4,GUUCCGUUGGCGUAAAGGUAACGCGUCUGCCUCCUAAGGAGAAGACUGCGGGUUCGAGUCCCGUACGGAACG [U16A C29G],0.669
5,GUUCCGUUGGCGUAAAGGUAACGCGUCUCCCCCCUAUGGAGAAGACUGGGGGUUCGAGUCCCAUACGGAUCG [U16A U32C A37U C49G G63A A70U],≤ 0.5
6,GUUCCGUUGGCGUAAAGGUAACGCGUCUCCCUCCUAAGGAGAAGACUGCGGGUUUGCGUCCCGUACGGAACG [U16A C55U A57C],≤ 0.5
7,GUUCCGUUGGCGUAAAGGUAACGCGUCUCCGUCCUAAGGAGAAGACUGCGGGUUCGAGUCCCGUACGGAACG [U16A C31G],0.87
8,GUUCCGUUGGCGUAAAGGUAACGCGUCUCCCUCCUAAGGAGAAGACUGCGGGUCCGAGUCCCGUACGGAACG [U16A U54C],0.849
9,GUUCCGUUGGCGUAAAGCUAACGCGUCUCCUUCCUAAGGAGAAGACUGCGCGUUCGAGUCCCGUACGGAACG [U16A G18C C31U G51C],≤ 0.5
10,GUUCCGUUGGCGUAAAGGUAAUGCGUCUCCCUCCUAAGGAGAAGACUGCGGGUUAGAGUCCCGUACGGAACG [U16A C22U C55A],0.808
11,GUUCCGUUGGCGUAAAGGUAACGUGUCUCGCUCCAAAGGAGAAGACUGCGGGUUCGAGUCCCGUACGGAACG [U16A C24U C30G U35A],0.539
12,GUUCCGUUGGCGUAAAGGUAACGCGUCUCCCUCCCAAGGAGAAGGCUGCGGGUUCCAGUCCCGUACGGAACG [U16A U35C A45G G56C],0.602
13,GUUCCGUUGGCGUAAAGGUAAGGCGUCUCCCUCCUAAGGAGAAGACUGCGGGUUCGAGUCCCGUACGGUACG [U16A C22G A69U],0.791
14,GUUCCGUUGGCGUAACGGUAAUGCGUCUCCCUCCUAUGGAGAAGACUGCGGGUUCGAGUCCCGUACCGAACG [U16C C22U A37U G67C],≤ 0.5
15,GUUCCGUUGGCGUAACGGUAACGCGUCUCCCUCCUAAGGAGAAGACUGCGGGUUCGAGUCCCGUACGGGGCG [U16C A69G A70G],0.745
16,GUUCCGUUGGCGUAAAGGUAACGCGUCUCUCUCCUAAGGAGAAGACUGCGGGUUCGUGUCCCGUACGGAACG [U16A C30U A57U],≤ 0.5
17,GUUCCGUUGGCGUAAAGGUAACGCGUCUCUCUCCUAAGGAGAAGGCUGCGGGUUCGAGUCCCGUACGGAACG [U16A C30U A45G],≤ 0.5
18,GUUCCGUUGGCGUAACGGUUACGUGUCUCCCUCCUAAGGAGAAGACUGCGGGUUCGAGUCCCGUUCGGAACG [U16C A20U C24U A65U],≤ 0.5
19,GUUCCGUUGGCGUAACGGUAACGCGUCUCCCUCCUAAGGCGAAGACUGCGGGUUCGUGUCCCGUACGAAACG [U16C A40C A57U G68A],0.641

row,Variant,yeast fitness
1,GUUCCGUUGGCGUAAAGGUAACGCGUCUCCCUCCUAAGGACAAGCCUGCGGGUUCGAGUCCCGUACGGAACG [U16A G41C A45C],≤ 0.5
2,GUUCCGUUGGCGUAAAGGUAACGCGUCUCCCUCCUAAGGAAAAGACUGCGGGUUCGAGUCCCGUACGGAUCG [U16A G41A A70U],0.666
3,GUUCCGUUGGCGUAAAGGUAACGCGACUCCCUCCUAAGGAGAAGACUGGGGGUUCGAGUCACGUACGGAACG [U16A U26A C49G C61A],0.586
4,GUUCCGUUGGCGUAAAGGUAACGCGUCUCCCUCCUAAGGAGAAGAGUGCGGGUUCGAGUCCCGUACGGAGCG [U16A C46G A70G],0.604
5,GUUCCGUUGGCGUAAAGGUAACCCGUGUCCCUCAUAAGGAGAAAACUGCGGGUUCGAGUCCCGUACGGAACG [U16A G23C C27G C34A G44A],≤ 0.5
6,GUUCCGUUGGCGUAAAGGUAACGCGUCUCCCUCCUAAGGAGAAGACCGCGGGUUCGAGUCCCGUACGGAGCG [U16A U47C A70G],0.78
7,GUUCCGUUGGCGUAAAGGUAACGCGUCUGCCACCUGAGGAGAAGACUGUGAGUUCGAGUCCCGUACGGAACG [U16A C29G U32A A36G C49U G51A],≤ 0.5
8,GUUCCGUUGGCGUAACGGUUACGCAUCCCGCUCCUAAGGAGAAGACUGCGGGUUCGAGUCCCGUACGGAACG [U16C A20U G25A U28C C30G],≤ 0.5
9,GUUCCGUUGGCGUAAAGGUAACGCGUCUCCCUCCCAAGGAGAAGACUGCGGGUUCGAGUCCCGUACGGAACG [U16A U35C],0.91
10,GUUCCGUUGGCGUAACGGUAACGCGUCUCCCUCCUAAGGAGGAGACUGCGGGUUCGAGUCCCGUACAGAACG [U16C A42G G67A],≤ 0.5
11,GUUCCGUUGGCGUAAAGGUAACGCGUCUCCCUCUUAAGGAGAAGACUGCGGGUUCGAGUCCCGUACGGAUCG [U16A C34U A70U],≤ 0.5
12,GUUCCGUUGGCGUAAAGGUAACGUGUCUCCCUUCUUAGGUGAAGACUGCGGGUUCCGGUCCCGUACGGCACG [U16A C24U C33U A36U A40U G56C A57G A69C],≤ 0.5
13,GUUCCGUUGGCGUAAAGGUAACGGGUCUCCCUCCUAAGGAGAAGACUGCGGGUUCGAGUAGCGUACGGAACG [U16A C24G C60A C61G],≤ 0.5
14,GUUCCGUUGGCGUAAAGGUAACGCGUCUCGCUCCUAAGGAGAAGACUGCAGGUUCGAGUACCGUACGGAACG [U16A C30G G50A C60A],0.547
15,GUUCCGUUGGCGUAAAGGUAAACCGUCUCCCUCUUGAGGUGAAGACUGCGGGUUCGAGUCCCGUACGGAACG [U16A C22A G23C C34U A36G A40U],≤ 0.5
16,GUUCCGUUGGCGUAACGGUAGCGCGUCUCCCUCCUAAGGAGAAGACUGCGGGUUCGAGUCCCGUACGGAACG [U16C A21G],0.91
17,GUUCCGUUGGCGUAACGGUAACGCGUCUCCCUCCUCAGGAGAAGACUGCGGGUUCGAGUCCCGUACGGAACG [U16C A36C],0.675
18,GUUCCGUUGGCGUAAAGGUAACGCGUCCCCCUCCUAAGGAGAAGACCGCGGGUUCGAGUCCCGUACGGAACG [U16A U28C U47C],0.79
